An excerpt weighted towards active compounds, which were near 1.9% of everything screened.
M5 antag – blocks acetylcholine activation of human M5 receptor; AID 624040; CHO-hM5 cells, Fluo-8 calcium fluorescence, ACh EC80; P08912; 0.59% of 360,000 active; inhibition, % at 3 µM;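 active = inhibition above a per-plate cutoff, the mean of that plate's test compounds plus 3 SD, cut at about 27% in these data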;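 also: 0% = acetylcholine EC80 with DMSO and 100% = DMSO without agonist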
CHRM4 PAM – potentiates acetylcholine response at human M4 receptor | CHO-K1 hM4/Gqi5, Fluo-8 calcium fluorescence, ACh EC20; 0% = ACh EC20, 100% = maximal ACh | activation, % at 3 µM | 0.4% of 360,000 active | AID 624126;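 active = activation above its plate's cutoff, the mean activation of sample wells plus 3 SD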
Target sequence (P08173 whole entry, looked up): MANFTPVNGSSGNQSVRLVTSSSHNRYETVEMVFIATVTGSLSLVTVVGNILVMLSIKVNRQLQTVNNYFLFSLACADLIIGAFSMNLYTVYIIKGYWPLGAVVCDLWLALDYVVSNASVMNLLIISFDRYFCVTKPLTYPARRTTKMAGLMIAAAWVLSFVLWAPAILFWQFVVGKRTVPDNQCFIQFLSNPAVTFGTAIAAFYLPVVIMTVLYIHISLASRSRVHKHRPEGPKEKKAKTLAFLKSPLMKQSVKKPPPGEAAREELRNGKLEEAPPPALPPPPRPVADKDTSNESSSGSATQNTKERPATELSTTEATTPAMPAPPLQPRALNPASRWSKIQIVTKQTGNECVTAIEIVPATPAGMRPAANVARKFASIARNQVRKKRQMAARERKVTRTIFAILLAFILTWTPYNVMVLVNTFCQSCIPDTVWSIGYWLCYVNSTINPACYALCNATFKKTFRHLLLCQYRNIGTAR
M5 PAM – CHRM5 positive allosteric modulation | P08912 | CHO-K1 hM5, Fluo-8 calcium, ACh EC20 PAM; 0% = ACh EC20, 100% = ACh EC100 | activation, % at 3 µM | 0.3% of 360,000 active;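 active = activation above the run cutoff, the mean activation of all test compounds plus 3 SD, cut at about 18% in these data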
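Test system: CHO-K1 hM5 cells / Doses: single-point, 3 µM nominal / Times: Post-acetylcholine fluorescence recording 140 s / Technique: Fluo-8 calcium fluorescence / Measure: Max/basal fluorescence ratio as % of EC20–EC100 ACh window / Benchmarks: low control EC20 acetylcholine (0%), high control EC100 acetylcholine (100%) / Replicates: one well per compound, no replicates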
CHRM4 antagonist – blocks acetylcholine activation of human M4 receptor | P08173 | CHO-hM4 cells, ACh EC80, Fluo-8 calcium fluorescence | inhibition, % at 3 µM | 0.73% of 360,000 active | AID 624125;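 active = inhibition above its plate's cutoff, the mean inhibition of sample wells plus 3 SD, cut at about 27% in these data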;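 also: 0% = acetylcholine EC80 with DMSO and 100% = DMSO without agonist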
CHRM5 agonist – CHRM5 agonism in calcium assay | P08912 | CHO-K1 hM5 cells, Fluo-8 calcium fluorescence; 0% DMSO wells, 100% maximal acetylcholine response | AID 624037 | activation, % at 3 µM | 0.19% of 360,000 active;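 active = activation above the run's mean over test compounds plus 3 SD, cut at about 23% in these data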;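 also: signal is peak over basal fluorescence ratio across the kinetic read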
CHRM4 agonist – agonists of human muscarinic M4 receptor (CHRM4) | 0.14% of 360,000 active | P08173 | AID 624127 | activation, % at 3 µM | CHO-K1 hM4/Gqi5, Fluo-8 calcium fluorescence; vehicle 0%, full acetylcholine response 100%;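 active = activation above the run mean over all test wells plus 3 SD, cut at about 32% in these data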;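 also: peak over basal fluorescence ratio per well then scaled between controls; 0% = DMSO wells and 100% = acetylcholine at EC100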
* = called active by the depositor.

SMILES | M5 antag | CHRM4 PAM | M5 PAM | CHRM4 antagonist | CHRM5 agonist | CHRM4 agonist
O=C(COc1ccccc1[N+](=O)[O-])c1ccccc1 | 12.9 | 3.1 | -5.9 | 1.9 | -2.2 | 0.5
CSc1nsc(SC)c1C(=O)NC(=O)Nc1cccnc1 | -10.8 | 3.0 | 22.1* | -3.1 | 4.0 | 0.5
CCCCN1C(=N)N([C@@H](C)CN2CCC[C@H]2CN2C(N)=NC[C@H]2CC(C)C)C[C@H]1Cc1ccccc1 | 33.1* | -6.8 | -15.7 | 2.3 | -12.2 | -0.7
CC(NC(=O)OC(C)(C)C)C(=O)Oc1ccc2ccc(=O)oc2c1 (stereo not drawn) | 9.2 | -1.0 | -6.1 | 6.6 | -2.0 | 0.3
Cc1ccc(C(=O)COC(=O)CNC(=O)COc2ccccc2C)cc1C | -4.6 | -3.6 | 2.2 | 1.4 | -1.2 | 0.7
Cc1cccc(CN(C(=S)Nc2c(C)cccc2C)c2cccnc2)c1 | -6.2 | 11.1 | 18.2* | -12.2 | -13.0 | 1.6
C=CCC1(CC=C)CCCN1C(=O)c1cc(COc2ccc(C)nc2)on1 | 50.7* | -10.2 | -14.9 | 20.2 | 2.7 | 20.8
Cc1ccc(Cl)cc1NC(=O)CCC(=O)Nc1cc(Cl)ccc1C | -3.7 | 8.0 | 24.0* | -3.2 | -3.8 | 1.3
Cc1cccc(NC(=O)CN2C(=O)NC3(CCCCCCC3)C2=O)c1C | 20.6 | 1.2 | 2.7 | -5.8 | 3.1 | 0.9
Cc1cc(OCC(=O)OCC(=O)Nc2cccnc2Cl)ccc1Cl | 4.1 | 5.7 | -1.6 | -5.4 | 3.8 | 12.5
N#C/C(=C/c1ccc(N2CCOCC2)o1)c1ccc(Br)cc1 | 19.1 | -13.7 | -9.9 | 36.2* | 5.7 | 11.6
COC(=O)c1ccc(NC(=O)Nc2ccc(F)cc2)cc1 | 21.2 | -9.5 | -16.6 | 13.2 | 6.4 | 14.1
COCCNS(=O)(=O)c1ccc2c(c1)C(=NO)c1cc(S(=O)(=O)NCCOC)ccc1-2 | 9.4 | 8.2 | 1.8 | 0.4 | 3.6 | 2.1
Cc1nn(-c2ccccc2)c(C)c1NC(=O)COC(=O)c1cc(Br)ccc1O | 21.6 | -3.0 | -23.7 | 30.7* | 4.5 | 20.3
CCOc1ccccc1NC(=O)C(OC(=O)c1ccc(O)cc1)c1ccccc1 (stereo not drawn) | 28.8* | -6.3 | -13.1 | 6.9 | -0.6 | 3.7
CCOC(=O)c1cnc2c(C(=O)OC)cccc2c1NCCN1CCOCC1 | -4.4 | 10.2 | 7.0 | -1.4 | -0.3 | 0.4
CCOC(=O)c1c(C)[nH]c(C)c1C(=O)COC(=O)COc1ccc(Cl)c(C)c1 | 3.5 | -3.1 | -6.0 | -5.7 | -3.2 | 7.2
CCc1nc2ccc(C(=O)Nc3cccc(NS(C)(=O)=O)c3)cn2c1N(C)CCCc1ccccc1 | 3.4 | -12.6 | -8.5 | 54.3* | -1.7 | 6.8
CC(O)(C(=O)c1ccccc1)c1ccccc1 (stereo not drawn) | 9.0 | 21.5 | -4.4 | 6.1 | -3.9 | 0.0
CCN(CC)CCNC(=O)c1ccc(NC(=O)c2ccc(S(=O)(=O)N3CCCCCC3)cc2)cc1 | 7.9 | -3.7 | -6.0 | -6.6 | -8.3 | 0.4
CN1CCC(=C2c3ccccc3CC(=O)c3sccc32)CC1 | 98.1* | -17.0 | -18.9 | 71.5* | 0.5 | 5.9
Cc1cccc(C)c1-n1nnnc1SCC(=O)N1CCNC1=O | -2.4 | 10.9 | 2.2 | -2.9 | 7.2 | 2.3
O=C(CCNC(=O)c1ccco1)Nc1ccccc1 | 8.8 | 15.7* | 1.9 | -11.7 | -1.0 | 1.7
COc1ccccc1CN1CCN(Cc2ccco2)CC1 | 4.9 | 2.2 | 5.8 | -10.7 | -2.6 | 1.3
Cc1noc(C)c1COc1ccc(C(=O)Nc2cccnc2)cc1 | 10.3 | -22.3 | -6.7 | 32.4* | -16.7 | 0.5
SMILES | M5 antag | CHRM4 PAM | M5 PAM | CHRM4 antagonist | CHRM5 agonist | CHRM4 agonist
CCOc1ccc(NC(=O)c2cccc(-n3cnnn3)c2)cc1 | 3.5 | 21.0 | -2.1 | 26.6* | -0.4 | 1.8
CC(C)Cc1nnc(NC(=O)CCC(=O)N2CCN(C3CCCC3)CC2)s1 | 4.0 | -10.3 | -4.4 | -4.7 | -2.5 | -0.7
CC(C)(C)c1cc(NC(=O)c2ccc(OC3CCCC3)cc2)no1 | 3.1 | 2.2 | -1.1 | -4.0 | 0.5 | 1.0
CCOC(=O)c1c(NC(=O)C(C)N2CCN(C(=O)c3ccco3)CC2)sc2c1CCCC2 (stereo not drawn) | -8.8 | -31.9 | 5.9 | 48.9* | 27.4* | 40.6*
Cc1cc(-c2cc(-c3ccccc3)on2)nc(NCC2CC2)n1 | -1.9 | 28.6* | 0.9 | -6.2 | -1.4 | -0.8
Cc1cc(C)c(OCCCCN2CCNCC2)c(C)c1 | -3.9 | -11.5 | 4.7 | 29.6* | 1.2 | 0.4
CC1=C(C(=O)OCC2CCCO2)C(c2ccncc2)C2=C(CCCC2=O)N1 (stereo not drawn) | -6.4 | 2.1 | 8.1 | 0.4 | -3.1 | 0.4
C[C@H](CO)N1C[C@H](C)[C@@H](CN(C)Cc2ccc(Oc3ccccc3)cc2)Oc2c(NC(=O)C3CC3)cccc2C1=O | -0.4 | -7.9 | -7.7 | 38.2* | -1.6 | 11.0
Cc1cccc(NC(=O)COC(=O)c2cccc3c2C(=O)c2ccccc2C3=O)c1C | 30.0* | -31.8 | -18.5 | 57.3* | -1.6 | -0.7
COn1c(C)c(C)c2c3nonc3ccc21 | 16.5 | -3.5 | -6.3 | -2.9 | -5.4 | 0.4
O=C(O)C(Cc1ccccc1N(CCO)CCO)N1C(=O)c2ccccc2C1=O (stereo not drawn) | -1.2 | 5.9 | 6.6 | -0.9 | 3.3 | 0.1
COc1ccc(CC(N)c2csc(Nc3cccc(OC)n3)n2)cc1 (stereo not drawn) | 2.1 | 4.0 | 2.3 | 0.4 | 5.8 | 18.2
O=C1NC2(CCCCC2)C(=O)N1CCN1C(=O)c2ccccc2C1=O | 3.2 | 7.4 | -1.6 | -3.2 | -0.7 | 1.3
N#C/C(=C/c1ccc(N2CCCCC2)o1)C(=O)Nc1ccc(Cl)cc1 | 54.7* | -18.7 | -25.7 | 44.7* | 56.0* | 170.3*
COc1cccc(NC(=O)CN(C)CC(=O)NCc2ccco2)c1 | 7.0 | 3.8 | -4.1 | 2.8 | -0.6 | 0.7
CC(Nc1ncnc2sccc12)c1ccccc1 (stereo not drawn) | 33.0* | -4.2 | -12.2 | 13.6 | 6.3 | 12.8
CC(C)Cc1nn2c(N)c(/C=C3\C=Nc4ccccc43)c(=O)nc2s1 | 32.2* | -8.4 | -18.7 | 1.0 | 2.7 | 14.0
CCOc1cc(/C=N/NC(=O)Cc2ccc(C(F)(F)F)cc2[N+](=O)[O-])c(Br)cc1OC | -8.3 | 9.1 | 21.9* | -14.4 | 0.7 | 0.2
Cc1ccc(C2N(C)c3ccccc3-c3nc4ccccc4n32)o1 (stereo not drawn) | 0.2 | 6.6 | 3.4 | -4.0 | -4.4 | -3.2
CCC[C@@H](CN1CCC[C@H]1CN1C(N)=NC[C@@H]1Cc1ccccc1)N1C[C@@H](Cc2ccccc2)N(CCCC2CCCC2)C1=N | 20.9 | -12.5 | -38.5 | 12.2 | -8.9 | -0.2
CC(C)n1nnnc1SCC(=O)N1CCOCC1 | -2.6 | 8.2 | 4.9 | 28.1* | -2.3 | -0.3
CC1CCN(CCCOc2ccc(OCc3ccccc3)cc2)CC1 | 7.7 | -17.9 | -21.2 | 23.2 | -11.6 | 7.4
O=C1CCC(c2ccccc2)(C2CCN(Cc3ccccc3)CC2)C(=O)N1 (stereo not drawn) | 98.9* | -18.5 | -18.4 | 99.2* | -1.4 | 1.3

Screening data deposited in PubChem BioAssay by The Scripps Research Institute Molecular Screening Center.
